Assay [1] relates to RXF 393. As to the kind of experiment: Growth inhibition of human RXF393 cells at 10 uM after 48 hrs by SRB assay relative to control. The settings on record: RXF 393, 48 h, read-out: GI. In kind it is functional. The method in brief: (§1)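 Screened at the National Cancer Institute by the standard NCI protocol using the sulforhodamine B assay, which measures cellular protein. Single dose of 10 µM. Result is percent growth inhibition; values above 100% mean cell number fell below the initial population. Values are the average of duplicates.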

Assay [2] has as its system MCF7. As to the kind of experiment: Growth inhibition of human MCF7 cells at 10 uM after 48 hrs by SRB assay relative to control. Type of assay: functional. The conditions noted are these: MCF7, 48 h, read-out: GI. In a few lines:
as §1

In assay [3] the test system is SF-295. As to the kind of experiment: Growth inhibition of human SF295 cells at 10 uM after 48 hrs by SRB assay relative to control. In kind it is functional. The settings on record: SF-295, 48 h, read-out: GI. In a few lines:
as §1
(In general: Sulforhodamine B stains cellular protein and so reports cell mass.)

Assay [4] concerns IGROV-1. As to the kind of experiment: Growth inhibition of human IGROV1 cells at 10 uM after 48 hrs by SRB assay relative to control. Type of assay: functional. The conditions noted are these: IGROV-1, 48 h, read-out: GI. The method in brief:
as §1

Assay [5] is described as follows: Cytotoxicity against human IOSE-80PC cells after 48 hrs by MTT assay. Type of assay: cell-based. In a few lines: (§2)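 Normal human lung epithelial L132 and ovarian epithelial IOSE-80PC cells were tested by MTT viability assay, and IC50 was determined.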
Background: Formazan colour is commonly taken as a measure of viable cells.

For assay [6], the system named is SK-MEL-28. The experiment in a line: Growth inhibition of human SK-MEL-28 cells at 10 uM after 48 hrs by SRB assay relative to control. In kind it is functional. The settings on record: SK-MEL-28, 48 h, read-out: GI. In a few lines:
as §1

For assay [7], the system named is ACHN. As to the kind of experiment: Growth inhibition of human ACHN cells at 10 uM after 48 hrs by SRB assay relative to control. The conditions noted are these: read-out: GI. Type of assay: functional. The method in brief:
as §1

Assay [8] deals with NCI-H322M. The experiment in a line: Growth inhibition of human NCI-H322M cells at 10 uM after 48 hrs by SRB assay relative to control. Type of assay: functional. The settings on record: read-out: GI. The method in brief: as §1
The subject of assay [9] is RPMI-8226. The experiment in a line: Growth inhibition of human RPMI8226 cells at 10 uM after 48 hrs by SRB assay relative to control. The settings on record: RPMI-8226, 48 h, read-out: GI. Type of assay: functional. In a few lines:
as §1

The subject of assay [10] is UACC-257. The experiment in a line: Growth inhibition of human UACC257 cells at 10 uM after 48 hrs by SRB assay relative to control. In kind it is functional. The settings on record: UACC-257, 48 h, read-out: GI. The method in brief:
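NCI screen against its human cancer cell line panel by the standard NCI protocol, SRB protein stain. Single dose of 10 μM. Percent growth inhibition versus control; values above 100% mean the cell population fell below the starting number. Each value is the mean of duplicates.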

Assay [11] concerns OVCAR-8. As to the kind of experiment: Growth inhibition of human OVCAR8 cells at 10 uM after 48 hrs by SRB assay relative to control. Type of assay: functional. The conditions noted are these: OVCAR-8, 48 h, read-out: GI. The method in brief:
as §1

The subject of assay [12] is CAKI-1. As to the kind of experiment: Growth inhibition of human Caki1 cells at 10 uM after 48 hrs by SRB assay relative to control. The settings on record: CAKI-1, 48 h, read-out: GI. In kind it is functional. In a few lines: as §1
The subject of assay [13] is KM12. As to the kind of experiment: Growth inhibition of human KM12 cells at 10 uM after 48 hrs by SRB assay relative to control. Type of assay: functional. The conditions noted are these: KM12, 48 h, read-out: GI. The method in brief: as §1
For assay [14], the system named is L132. The experiment in a line: Cytotoxicity against human L-132 cells after 48 hrs by MTT assay. Type of assay: cell-based. The settings on record: L132, 48 h. In a few lines: as §2
The subject of assay [15] is DU-145. As to the kind of experiment: Growth inhibition of human DU145 cells at 10 uM after 48 hrs by SRB assay relative to control. The settings on record: DU-145, 48 h, read-out: GI. In kind it is functional. The method in brief: as §1
Assay [16] has as its system NCI-H23. The experiment in a line: Growth inhibition of human NCI-H23 cells at 10 uM after 48 hrs by SRB assay relative to control. The settings on record: NCI-H23, 48 h, read-out: GI. In kind it is functional. The method in brief: as §1
In assay [17] the test system is SF-268. As to the kind of experiment: Growth inhibition of human SF268 cells at 10 uM after 48 hrs by SRB assay relative to control. Type of assay: functional. The conditions noted are these: SF-268, 48 h, read-out: GI. The method in brief:
as §1

For assay [18], the system named is CCRF-CEM. The experiment in a line: Growth inhibition of human CCRF-CEM cells at 10 uM after 48 hrs by SRB assay relative to control. Type of assay: functional. The settings on record: read-out: GI. The method in brief:
as §1

Assay [19] has as its system LOX IMVI. As to the kind of experiment: Growth inhibition of human LOXIMVI cells at 10 uM after 48 hrs by SRB assay relative to control. Type of assay: functional. The settings on record: read-out: GI. The method in brief: as §1
In assay [20] the test system is HCT-15. The experiment in a line: Growth inhibition of human HCT15 cells at 10 uM after 48 hrs by SRB assay relative to control. Type of assay: functional. The settings on record: HCT-15, 48 h, read-out: GI. The method in brief:
as §1

Assay [21] concerns OVCAR-5. As to the kind of experiment: Growth inhibition of human OVCAR5 cells at 10 uM after 48 hrs by SRB assay relative to control. In kind it is functional. The settings on record: OVCAR-5, 48 h, read-out: GI. The method in brief:
as §1

For assay [22], the system named is NCI-H226. The experiment in a line: Growth inhibition of human NCI-H226 cells at 10 uM after 48 hrs by SRB assay relative to control. In kind it is functional. The settings on record: NCI-H226, 48 h, read-out: GI. The method in brief: as §1
The subject of assay [23] is NCI-H460. As to the kind of experiment: Growth inhibition of human NCI-H460 cells at 10 uM after 48 hrs by SRB assay relative to control. In kind it is functional. The conditions noted are these: NCI-H460, 48 h, read-out: GI. In a few lines:
as §1

One may read the IC50 as the concentration that gives 50% inhibition. In the case of `COc1ccccc1C(=O)Nc1cccc(-c2cc(=O)c3c(OC)c(OC)c(OC)cc3o2)c1`, the inhibition of growth at 10 µM in assay [1] was 41%; in assay [2], 46.6%; in [3], 40.8%; in assay [4], 57.1%; in [6] it was 44%; in assay [7] it was 57%. The inhibition of growth at 10 µM in assay [8] amounted to 56.4%; in assay [9], 93.2%; in [10], 38.5%; in [11], 61.3%; in assay [12] it was 34.9%; in assay [13], 61.6%. The inhibition of growth at 10 µM in assay [15] is 55.1%; in assay [16], 37.6%; in assay [17], 45.5%; in assay [18], 84%; in [19], 64.6%; in assay [20], 58.5%. In addition, the inhibition of growth at 10 µM in assay [21] was 18.8%; in assay [22], 41.6%. Further, the IC50 in assay [5] and in [14] was above 100 µM throughout.
With `COc1cc2oc(-c3cccc(C(=O)Nc4ccc5c(c4)OCO5)c3)cc(=O)c2c(OC)c1OC`, the inhibition of growth at 10 µM in assay [1] worked out at 29%; in [2] it was 17.9%; in [3] it was 2.37%; in assay [4], 39.8%; in [6], 20.4%; in assay [7] it was 10.2%. Moreover, the inhibition of growth at 10 µM in [8] is 22.6%; in assay [9] it was 79.1%; in assay [10], 5.96%; in assay [11], 45.9%; in [12], 27.9%; in assay [13], 32.7%. Also, the inhibition of growth at 10 µM in [15] was determined as 18.7%; in assay [16], 10.3%; in [17] it was 12.5%; in assay [18], 36.6%; in [23] it was 26.9%; in assay [19], 81.5%. Besides, the values for the inhibition of growth at 10 µM in assay [20], in [21] and in assay [22] were 28.2%, 16.4% and 21.2%, respectively.
`COc1ccc(C(=O)Nc2cccc(-c3cc(=O)c4c(OC)c(OC)c(OC)cc4o3)c2)cc1`: the inhibition of growth at 10 µM stood at 46.4% in assay [1]; 33.5% in assay [2]; 40.4% in assay [3]; 46.1% in assay [4]; 31% in [6]; 53% in assay [7]. Besides, the inhibition of growth at 10 µM in [8] is 44.9%; in assay [9], 81.2%; in assay [10] it was -4.69%; in assay [11], 42.1%; in [12] it was 42.6%; in assay [13], 53.7%. Besides, the inhibition of growth at 10 µM in [15] was determined as 43.5%; in [16], 42.5%; in assay [17], 41.6%; in assay [18], 72.5%; in assay [23], 57.9%; in assay [19], 58.1%. For the same compound, the inhibition of growth at 10 µM in assay [20] is 54.8%; in assay [21] it was 4.43%; in assay [22], 30.1%.
Consider `COc1ccccc1C(=O)Nc1cccc(-c2cc(=O)c3c(O)c(OC)c(OC)cc3o2)c1`, for which the inhibition of growth at 10 µM is -12.1% in [1]; -1.88% in [2]; 6.16% in assay [3]; 3.04% in assay [4]; -1.9% in assay [6]; 5.14% in assay [7]. Further, the inhibition of growth at 10 µM in [8] was determined as 8.64%; in assay [9], 21.6%; in assay [10], 31.9%; in assay [11] it was 17.5%; in assay [12], 9.48%; in [13], 5.13%. In addition, the inhibition of growth at 10 µM was -2.87% in [15]; 1.58% in [16]; 8.58% in assay [17]; 5.53% in [18]; -2.21% in [23]; 4.4% in [19]. Also, the results for the inhibition of growth at 10 µM in assay [20], in [21] and in assay [22] were 3.51%, 5.27% and 13%, respectively.
As for `COc1ccccc1NC(=O)c1cccc(-c2cc(=O)c3c(O)c(OC)c(OC)cc3o2)c1`, the inhibition of growth at 10 µM in [1] was 21.8%; in assay [2], 7.54%; in [3] it was 10.8%; in assay [4], -5.97%; in assay [6], 5.62%; in assay [7], 9.27%. Moreover, the inhibition of growth at 10 µM in assay [8] stood at 1.56%; in assay [9] it was 45.4%; in assay [10], 1.19%; in assay [11] it was 35.2%; in assay [12], 6.75%; in assay [13], 0.81%. The inhibition of growth at 10 µM in assay [15] was 5.49%; in [16] it was 13.9%; in assay [17], 12.9%; in assay [18] it was 39.8%; in assay [23], -3.83%; in [19], 16.7%. Moreover, the inhibition of growth at 10 µM in assay [20] came out at 13%; in assay [21] it was 8.1%; in assay [22] it was 23.9%.
`COc1cc2oc(-c3cccc(NC(=O)c4ccc5c(c4)OCO5)c3)cc(=O)c2c(O)c1OC`: the inhibition of growth at 10 µM in assay [1] came out at 32.6%; in assay [2], 11.4%; in [3] it was 19%; in assay [4], 5.56%; in [6], 15.2%; in assay [7] it was 30.5%. Further, the inhibition of growth at 10 µM in assay [8] amounted to 15.7%; in assay [9], 20.6%; in assay [10] it was 17.2%; in assay [11], 37.8%; in assay [12], 34.4%; in assay [13], 1.48%. Moreover, the inhibition of growth at 10 µM in assay [15] is 2.12%; in assay [16], 13.4%; in [17] it was 32.5%; in assay [18] it was 11.7%; in assay [23], 16.7%; in assay [19] it was 5.74%. For the same compound, the values for the inhibition of growth at 10 µM in assay [20], in assay [21] and in [22] were 0.04%, 13.7% and 55.4%, respectively.

The values are drawn from ChEMBL document CHEMBL4325889, “Natural products hybrids: 3,5,4'-Trimethoxystilbene-5,6,7-trimethoxyflavone chimeric analogs as potential cytotoxic agents against diverse human cancer cells” (Eur J Med Chem, 2019).
